# From PubChem
# RAD52 anneal inh – inhibitors of human RAD52 DNA annealing; actives 0.46% (n = 360,000); recombinant RAD52 DNA annealing, FRET fluorescence; inhibition, % at 18.7 µM; P43351;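 active means every replicate showing at least 50% inhibition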
# Target sequence (P43351 whole entry, looked up): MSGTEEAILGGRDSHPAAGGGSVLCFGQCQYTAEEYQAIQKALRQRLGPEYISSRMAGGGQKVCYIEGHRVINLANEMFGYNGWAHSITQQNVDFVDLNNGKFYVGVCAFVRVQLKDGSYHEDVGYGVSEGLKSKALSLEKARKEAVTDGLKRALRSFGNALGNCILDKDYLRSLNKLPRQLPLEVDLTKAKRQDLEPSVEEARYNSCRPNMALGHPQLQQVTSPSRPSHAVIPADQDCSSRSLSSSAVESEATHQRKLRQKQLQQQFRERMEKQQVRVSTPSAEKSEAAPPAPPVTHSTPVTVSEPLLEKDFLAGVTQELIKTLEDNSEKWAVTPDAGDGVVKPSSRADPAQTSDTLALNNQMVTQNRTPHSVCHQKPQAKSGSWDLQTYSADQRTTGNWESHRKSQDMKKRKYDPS
# Neddylation inh – cullin neddylation inhibition; P61081+Q13564; TR-FRET cullin neddylation, biochemical; calls only at 25 µM; actives 0.58% (n = 360,000); AID 651699; in the data active means inhibition above about 36%
# RAD54 inh – RAD54 (human) branch migration inhibition | actives 0.14% (n = 360,000) | AID 602329 | inhibition, % at 10.4 µM | Q92698 | RAD54 Holliday junction branch migration, FAM/BHQ fluorescence;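 active means mean normalized replicate activity at least 40 and at least half of replicates scoring 40 or more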;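 further: 0% = median of neutral control wells and 100% = median of positive control wells; inhibitors cause a drop in the FAM fluorescence signal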
# UBC13 polyUb – human UBC13 polyubiquitination inhibition | P61088 | UBC13 polyubiquitin chain formation, TR-FRET | inhibition, % at 20 µM | actives 0.47% (n = 330,000); in the data active means inhibition above about 45%, passing the limit was not always enough
# Target sequence (P61088 whole entry, looked up): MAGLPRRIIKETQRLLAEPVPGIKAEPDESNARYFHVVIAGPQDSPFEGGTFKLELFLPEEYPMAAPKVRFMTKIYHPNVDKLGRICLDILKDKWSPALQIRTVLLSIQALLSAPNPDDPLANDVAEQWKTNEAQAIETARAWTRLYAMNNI
# FID counter – counter-screen for HCV NS3 helicase inhibitors: DNA intercalator displacement. actives 0.17% (n = 290,000). AID 1845. DNA fluorescent intercalator displacement, fluorescence. inhibition, % at 7.9 µM; in the data active means inhibition above about 37%;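 further: 0% = vehicle and 100% = reference compound; higher means more ethidium bromide displaced from hairpin DNA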
# Apaf-1 inh – blocks human Apaf-1 apoptosome activity; actives 0.71% (n = 330,000); AID 489030; reconstituted apoptosome caspase-3 activity, DEVD-Rh110 fluorescence; O14727; inhibition, % at 20 µM; active means inhibition of at least 40% at 20 µM;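 further: plate controls were DMSO wells for no effect and DEVD-CHO caspase inhibitor wells for full effect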
#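 System – cell-free apoptosome with Apaf-1, procaspase-3 and caspase-9 · Buffer or medium – pH 7.5 Hepes buffer with CHAPS, BSA, DTT · Also added – cytochrome c with DEVD-Rh110 · Times – 30 min compound preincubation, 50 min activation, room temperature · Technique – Rh110 fluorescence intensity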
# RAD52 DNA ctr – binds DNA, flagging false RAD52 inhibitor hits | shares compounds with RAD52 anneal inh | Salmon sperm DNA/acridine orange FP displacement, DNA binding | AC50, µM | actives 8% (n = 1,000) | AID 652128;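 active means fitted half-maximal concentration for signal loss at or below twice the highest dose tested, in every separate run, actives reach about 64 µM in these data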
# Starred values were filed as active, the others as inactive; i = inactive; ? = inconclusive; · = no result shown; + = active, no number; ! = a repeat was not active. Sampled rows, rich in hits. Any-hit rate of the full collection: about 1.6%.
SMILES,RAD52 anneal inh,Neddylation inh,RAD54 inh,UBC13 polyUb,FID counter,Apaf-1 inh,RAD52 DNA ctr
O=C(C[C@@H]1CC[C@@H]2[C@H](COC[C@H](O)CN2S(=O)(=O)c2ccccc2)O1)NCc1ccc2c(c1)OCO2,6.8,·,-2.1,·,·,·,·
COc1ccc(OC)c2sc(N(CCN(C)C)C(=O)c3cc(Cl)sc3Cl)nc12,51.0*,i,·,10.3,3.7,5.5,i
O=C(C1CCOCC1)N1CC(=O)N2[C@@H](CO)[C@H](c3ccc(C#Cc4cccc(F)c4)cc3)[C@@H]2C1,10.1,·,·,·,·,·,·
NCCCC[C@H]1CN=C(N)N1CCC12CC3CC(CC(C3)C1)C2,56.5*,i,7.0,24.4,·,3.0,i
Cc1cc2cc(C(c3nnnn3Cc3ccco3)N3CCc4ccccc43)c(=O)[nH]c2cc1C (stereo not drawn),·,i,·,-16.7,-22.3,20.6,·
Cc1csc(SCC(=O)Nc2ccccc2C)n1,-9.6,i,-0.7,5.9,·,-13.1,·
C[C@H](CO)N1C[C@H](C)[C@H](CN(C)C(=O)Nc2ccc(F)cc2)Oc2ncc(/C=C/c3ccccc3)cc2C1=O,-13.1,·,·,·,·,·,·
O=S(=O)(N[C@H]1CC[C@@H](CCn2cc(-c3ccccn3)nn2)O[C@H]1CO)c1cccc(Cl)c1,6.3,·,-6.3,·,·,·,·
CN(C)CC(=O)N[C@H]1CC[C@H](CCn2cc(CN(C)C)nn2)O[C@@H]1CO,11.2,·,1.7,·,·,·,·
COc1ccc(/C=N/NC(=O)c2cc(OC)c(OC)c(OC)c2)cc1CN1CCc2cc(OC)c(OC)cc2C1C (stereo not drawn),52.9*,i,·,-0.5,12.0,17.0,i
CN1[C@H](C(=O)NCCN2CCCCC2)[C@@H](CO)[C@@H]2Cn3c(ccc(-c4ccc(F)cc4)c3=O)[C@@H]21,6.3,·,4.1,·,·,·,·
O=C(NCCCCCCCN1CCCCCCC1)C(C1CCCCC1)C1CCCCC1,81.8*,i,·,·,·,·,i
CCC(C)Sc1ccc([C@H]2N[C@@](Cc3ccccc3)(C(=O)OC)[C@H]3C(=O)N(C)C(=O)[C@@H]23)cc1 (stereo partly drawn),97.8*,i,-11.9,12.4,·,24.8,i
C[C@H]1CCCCO[C@H](CN(C)S(=O)(=O)c2ccc(Cl)cc2)[C@@H](C)CN([C@@H](C)CO)C(=O)c2cc(NS(=O)(=O)c3ccc(F)cc3)ccc2O1,22.0,·,-7.2,·,·,·,·
CN1C[C@@H]2[C@H](c3ccccc31)[C@H](CO)N2C(=O)Nc1cccc(F)c1,-2.4,·,8.4,·,·,·,·
CCN1CCN(c2cc(C)c3cc(NC(=S)N(CC)CC)ccc3n2)CC1,68.1*,i,·,15.2,14.0,-8.7,i
C#CCOCCOCCOCCNc1nc(N2CCN(C(=O)[C@H](CCCCN)n3cc(CN)nn3)CC2)nc(N2CCN(C(=O)[C@H](CC(N)=O)n3cc(C(N)[C@H](C)CC)nn3)CC2)n1 (stereo partly drawn),64.4*,i,-52.4,37.1,·,8.9,i
Cc1ccc(-c2cc(C(F)(F)F)c(C#N)c(SCC(=O)O)n2)cc1,-12.8,i,·,-5.1,-26.4,3.5,·
CCc1ccc2nc(N=C(N)N)nc(C)c2c1,50.8*,i,·,-1.8,7.2,-7.8,i
CN1CCN(c2ccc(Nc3ccnc4cc(Cl)ccc34)cc2)CC1,87.8*,i,52.7*,19.9,82.9*,-4.0,i
O=C(C[n+]1ccccc1)N/N=C/c1ccco1,50.3*,i,·,7.3,2.2,-3.8,i
COc1ccc(CCN=C(N)C(C)c2ccccc2)cc1OC (stereo not drawn),-17.4,i,6.9,6.4,3.1,-10.4,·
CC(=O)Nc1cccc(N/C(N)=N/c2nc(C)cc(C)n2)c1,57.0*,i,·,2.9,-6.2,-15.3,i
CC(C)(C)NCC(O)CON=C1c2ccccc2-c2ccccc21 (stereo not drawn),55.1*,i,·,8.7,44.9*,-0.4,i
CCN(CC)CCCN(C(=O)c1ccc(Br)cc1)c1nc(-c2ccc(OC)cc2)cs1,57.0*,i,23.1,25.5,31.9,26.8,i
SMILES,RAD52 anneal inh,Neddylation inh,RAD54 inh,UBC13 polyUb,FID counter,Apaf-1 inh,RAD52 DNA ctr
CC1CN(C)C(C)c2c1oc1ccc(N)cc21 (stereo not drawn),94.5*,i,·,-11.7,0.1,10.2,i
COc1ccc(/C=N/NC(=O)c2cccnc2)c2ccccc12,-3.0,i,22.1,4.9,-22.7,6.6,·
O=C(c1ccc(Cn2c(=S)[nH]c3ccc(N4CCOCC4)cc3c2=O)cc1)N1CCC(N2CCCCC2)CC1,87.2*,·,·,19.8,6.5,-7.2,i
COc1cc2ccccc2cc1C(=O)N(CCN(C)C)c1nc2c(F)cc(F)cc2s1,-3.0,i,3.4,4.2,20.2,15.0,·
COc1cc2ccccc2cc1C(=O)N(CCN(C)C)c1nc2ccc(Br)cc2s1,50.8*,i,6.8,12.9,34.3,17.9,i
C#CCOCCOCCOCCNc1nc(N2CCN(C(=O)[C@H]([C@@H](C)CC)n3cc(CCCN=C(N)N)nn3)CC2)nc(N2CCN(C(=O)[C@H](CCCCN)n3cc(CC(C)O)nn3)CC2)n1 (stereo partly drawn),23.1,i,-14.7,2.9,·,-3.6,·
COc1ccc2c3c(n(C)c2c1)[C@@H](CO)N(C(=O)Nc1ccccc1F)CC31CN(C(=O)c2ccccc2)C1,12.9,·,·,·,·,·,·
CCCc1cc(-n2ccnc2)n2c(nc3ccccc32)c1C#N,·,·,-4.1,-5.0,-5.2,18.1,·
S=c1[nH]nc(-c2cc(-c3ccccc3)n[nH]2)n1/N=C/C(Br)=C/c1ccccc1,-14.0,+,-1.9,-25.1,0.8,14.2,·
Cc1cccn2c(=O)c3cc(C(=O)N4CCCCC4)sc3nc12,2.9,·,-10.5,1.5,-26.1,2.0,·
C[C@@H]1CCCCO[C@@H](CN(C)C(=O)C2CCCCC2)[C@H](C)CN([C@@H](C)CO)C(=O)c2cc(NC(=O)Nc3ccc(C(F)(F)F)cc3)ccc2O1,-0.5,·,3.2,·,·,·,·
COc1cc2c[n+](C)c3c4ccccc4ccc3c2cc1OC,104.4*,·,·,·,·,·,?
COc1ccc(S(=O)(=O)Nc2cccc3c2O[C@H](CN(C)S(=O)(=O)c2cccs2)[C@@H](C)CN([C@@H](C)CO)C3=O)cc1,2.5,·,-3.2,·,·,·,·
Cc1ccc2[nH]c3c(c2c1)CN(C(=O)CN1CCCCC1)CC3,-22.7,·,·,0.9,-4.2,-16.1,·
O=c1c2c(-c3ccccc3)csc2nc2c3ccccc3c(NCCN3CCOCC3)nn12,87.1*,·,·,·,31.1,·,i
COc1cc(COCC(O)CN2CCN(CCN3C(=O)c4cccc5cccc(c45)C3=O)CC2)cc(OC)c1OC (stereo not drawn),84.7*,i,·,25.8,7.2,-6.0,i
OC(c1cc(C(F)(F)F)nc2c(Cl)cc(Cl)cc12)C1CCCCN1 (stereo not drawn),11.4,i,5.8,7.1,17.3,8.5,·
